≈ marks a conversion by molar mass, not a printed value.
Test: Cytotoxicity against human MT2 cells assessed as reduction in cell growth by MTT assay
Format: toxicity, cell-based
Details: not given
In short: (§1)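 Human MT-2 T cells, run in triplicate. For antiviral activity, cells were infected with the HIV-1 IIIB strain, and EC50 was taken as the dose giving 50% protection of infected cells. For cytotoxicity, CC50 was the concentration that inhibited MT-2 cell growth by 50%.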
`Cc1cc2ccc(C#N)cc2c(C)c1Oc1ccccc1OCCn1ccc(=O)[nH]c1=O` gave a CC50 of 5000 nM.
For `N#Cc1ccc2c(Cl)cc(Oc3ccc(F)cc3OCCn3ccc(=O)[nH]c3=O)cc2c1`, the CC50 was over 100000 nM.
Compound `N#Cc1ccc2c(Cl)cc(Oc3ccccc3OCCn3ccc(=O)[nH]c3=O)cc2c1` has a CC50 of 12000 nM.
With `Cc1c(Oc2ccccc2OCCn2ccc(=O)[nH]c2=O)cc(C(C)C)c2ccc(C#N)cc12` the CC50 was 9000 nM.
In the case of `Cc1c(Oc2ccc(F)cc2OCCn2ccc(=O)[nH]c2=O)cc(F)c2ccc(C#N)cc12`, the CC50 is reported as over 100000 nM.
Compound `Cc1c(Oc2ccc(F)cc2OCCn2ccc(=O)[nH]c2=O)cc(Cl)c2ccc(C#N)cc12` has a CC50 of 82000 nM.
`N#Cc1ccc2ccc(Oc3ccc(F)cc3OCCn3ccc(=O)[nH]c3=O)cc2c1` showed a CC50 of over 100000 nM.
With `Cc1cc(Oc2ccc(F)cc2OCCn2ccc(=O)[nH]c2=O)c(F)c2cc(C#N)ccc12` the CC50 was 45000 nM.
In the case of `Cc1c(Oc2ccccc2OCCn2ccc(=O)[nH]c2=O)c(C)c2cc(C#N)ccc2c1C`, the CC50 is reported as over 100000 nM.
`Cc1c(Oc2ccc(Cl)cc2OCCn2ccc(=O)[nH]c2=O)cc(F)c2ccc(C#N)cc12` gave a CC50 of 6000 nM.
With `Cc1c(Oc2ccccc2OCCn2ccc(=O)[nH]c2=O)cc(Cl)c2ccc(C#N)cc12` the CC50 was over 100000 nM.
Compound `N#Cc1ccc2c(F)cc(Oc3ccc(F)cc3OCCn3ccc(=O)[nH]c3=O)c(Cl)c2c1` has a CC50 of 28000 nM.
`Cc1cc(Oc2ccccc2OCCn2ccc(=O)[nH]c2=O)c(Cl)c2cc(C#N)ccc12` showed a CC50 of over 100000 nM.
For `N#Cc1ccc2c(F)cc(Oc3ccccc3OCCn3ccc(=O)[nH]c3=O)c(Cl)c2c1`, the CC50 was over 100000 nM.
For `CCc1cc(Oc2ccccc2OCCn2ccc(=O)[nH]c2=O)c(C)c2cc(C#N)ccc12`, the CC50 was 12000 nM.
`Cc1cc(Oc2ccc(F)cc2OCCn2ccc(=O)[nH]c2=O)c(C)c2cc(C#N)ccc12` gave a CC50 of over 100000 nM.
With `CCOc1cc(Oc2ccccc2OCCn2ccc(=O)[nH]c2=O)c(C)c2cc(C#N)ccc12` the CC50 was over 100000 nM.
Work on `N#Cc1ccc2cc(Oc3ccccc3OCCn3ccc(=O)[nH]c3=O)ccc2c1` yielded a CC50 of 9000 nM.
Work on `Cc1c(Oc2ccccc2OCCn2ccc(=O)[nH]c2=O)cc(F)c2ccc(C#N)cc12` yielded a CC50 of over 100000 nM.
`COc1cc(Oc2ccccc2OCCn2ccc(=O)[nH]c2=O)c(C)c2cc(C#N)ccc12` showed a CC50 of over 100000 nM.
For `Cc1cc(Oc2ccccc2OCCn2ccc(=O)[nH]c2=O)c(C)c2cc(C#N)ccc12`, the CC50 was over 100000 nM.
`Cc1cc(Oc2ccccc2OCCn2ccc(=O)[nH]c2=O)cc2cc(C#N)ccc12` showed a CC50 of 6000 nM.
Work on `COCc1cc(Oc2ccccc2OCCn2ccc(=O)[nH]c2=O)c(C)c2cc(C#N)ccc12` yielded a CC50 of 16000 nM.
For `CCCc1cc(Oc2ccccc2OCCn2ccc(=O)[nH]c2=O)c(C)c2cc(C#N)ccc12`, the CC50 was 15000 nM.
`N#Cc1ccc2ccc(Oc3ccccc3OCCn3ccc(=O)[nH]c3=O)cc2c1` gave a CC50 of 15000 nM.
For `Cc1c(Oc2ccccc2OCCn2ccc(=O)[nH]c2=O)cc(CC2CC2)c2ccc(C#N)cc12`, the CC50 was 13000 nM.

Test: Aqueous solubility of the compound at pH 6.5 by shake-flask method
Format: physicochemical
Details: not given
Compound `Cc1c(Oc2ccccc2OCCn2ccc(=O)[nH]c2=O)cc(Cl)c2ccc(C#N)cc12` has a solubility thermodynamic of 20.6 µg/mL (≈ 46 µM).
For `Cc1c(Oc2ccccc2OCCn2ccc(=O)[nH]c2=O)cc(F)c2ccc(C#N)cc12`, the solubility thermodynamic was 28.2 µg/mL (≈ 65.4 µM).

Test: Inhibition of wild-type HIV1 3B reverse transcriptase infected in human MT2 cells assessed as protection against viral infection by MTT assay
Format: cell-based
Details: Human immunodeficiency virus 1, 3B
In short: as §1
With `N#Cc1cc2c(Oc3ccc(F)cc3OCCn3ccc(=O)[nH]c3=O)cc(F)cn2c1` the EC50 was 0.4 nM.
`Cc1cc2ccc(C#N)cc2c(C)c1Oc1ccccc1OCCn1ccc(=O)[nH]c1=O` showed an EC50 of 160 nM.
For `N#Cc1ccc2c(Cl)cc(Oc3ccc(F)cc3OCCn3ccc(=O)[nH]c3=O)cc2c1`, the EC50 was 24 nM.
For `N#Cc1ccc2c(Cl)cc(Oc3ccccc3OCCn3ccc(=O)[nH]c3=O)cc2c1`, the EC50 was 14 nM.
`Cc1c(Oc2ccccc2OCCn2ccc(=O)[nH]c2=O)cc(C(C)C)c2ccc(C#N)cc12` gave an EC50 of 16 nM.
Work on `Cc1c(Oc2ccc(F)cc2OCCn2ccc(=O)[nH]c2=O)cc(F)c2ccc(C#N)cc12` yielded an EC50 of 3 nM.
With `Cc1c(Oc2ccc(F)cc2OCCn2ccc(=O)[nH]c2=O)cc(Cl)c2ccc(C#N)cc12` the EC50 was 3.6 nM.
For `N#Cc1ccc2ccc(Oc3ccc(F)cc3OCCn3ccc(=O)[nH]c3=O)cc2c1`, the EC50 was 26 nM.
`Cc1cc(Oc2ccc(F)cc2OCCn2ccc(=O)[nH]c2=O)c(F)c2cc(C#N)ccc12` showed an EC50 of 58 nM.
`Cc1c(Oc2ccccc2OCCn2ccc(=O)[nH]c2=O)c(C)c2cc(C#N)ccc2c1C` gave an EC50 of 580 nM.
`Cc1c(Oc2ccc(Cl)cc2OCCn2ccc(=O)[nH]c2=O)cc(F)c2ccc(C#N)cc12` gave an EC50 of 18 nM.
`Cc1c(Oc2ccccc2OCCn2ccc(=O)[nH]c2=O)cc(Cl)c2ccc(C#N)cc12` gave an EC50 of 6.2 nM.
Work on `N#Cc1ccc2c(F)cc(Oc3ccc(F)cc3OCCn3ccc(=O)[nH]c3=O)c(Cl)c2c1` yielded an EC50 of 7 nM.
`Cc1cc(Oc2ccccc2OCCn2ccc(=O)[nH]c2=O)c(Cl)c2cc(C#N)ccc12` gave an EC50 of 5 nM.
With `N#Cc1ccc2c(F)cc(Oc3ccccc3OCCn3ccc(=O)[nH]c3=O)c(Cl)c2c1` the EC50 was 5 nM.
`CCc1cc(Oc2ccccc2OCCn2ccc(=O)[nH]c2=O)c(C)c2cc(C#N)ccc12` showed an EC50 of 6 nM.
`Cc1cc(Oc2ccc(F)cc2OCCn2ccc(=O)[nH]c2=O)c(C)c2cc(C#N)ccc12` gave an EC50 of 1.9 nM.
Work on `CCOc1cc(Oc2ccccc2OCCn2ccc(=O)[nH]c2=O)c(C)c2cc(C#N)ccc12` yielded an EC50 of 10 nM.
`N#Cc1ccc2cc(Oc3ccccc3OCCn3ccc(=O)[nH]c3=O)ccc2c1` showed an EC50 of 1300 nM.
With `Cc1c(Oc2ccccc2OCCn2ccc(=O)[nH]c2=O)cc(F)c2ccc(C#N)cc12` the EC50 was 7.8 nM.
For `COc1cc(Oc2ccccc2OCCn2ccc(=O)[nH]c2=O)c(C)c2cc(C#N)ccc12`, the EC50 was 17 nM.
For `Cc1cc(Oc2ccccc2OCCn2ccc(=O)[nH]c2=O)c(C)c2cc(C#N)ccc12`, the EC50 was 3.5 nM.
`Cc1cc(Oc2ccccc2OCCn2ccc(=O)[nH]c2=O)cc2cc(C#N)ccc12` showed an EC50 of 4.9 nM.
`COCc1cc(Oc2ccccc2OCCn2ccc(=O)[nH]c2=O)c(C)c2cc(C#N)ccc12` showed an EC50 of 15 nM.
With `CCCc1cc(Oc2ccccc2OCCn2ccc(=O)[nH]c2=O)c(C)c2cc(C#N)ccc12` the EC50 was 21 nM.
Work on `N#Cc1ccc2ccc(Oc3ccccc3OCCn3ccc(=O)[nH]c3=O)cc2c1` yielded an EC50 of 22 nM.
In the case of `Cc1c(Oc2ccccc2OCCn2ccc(=O)[nH]c2=O)cc(CC2CC2)c2ccc(C#N)cc12`, the EC50 is reported as 18 nM.
